ChEMBL document CHEMBL4184291, “Discovery of N-arylpyrroles as agonists of GPR120 for the treatment of type II diabetes” (Bioorg Med Chem Lett, 2018)

How the values were obtained:
Cytochrome P450 2C19 = Cytochrome P450 2C19 (Homo sapiens, UniProt P33261); assay: Inhibition of CYP2C19 (unknown origin); type: ADME
Cytochrome P450 2C9 = Cytochrome P450 2C9 (Homo sapiens, UniProt P11712); assay: Inhibition of CYP2C9 (unknown origin); type: ADME
Mus musculus [1] = assay: Antiobesity activity in diet-induced obesity C57Bl6/J mouse model assessed as basal insulin level in plasma at 30 mg/kg qd for 15 days measured on day 15 post 6 hrs fasting (reference value: 16959 +/- 4943 pg/ml); type: functional
Mus musculus [2] = assay: Antiobesity activity in diet-induced obesity C57Bl6/J mouse model assessed as change in plasma insulin level at 10 mg/kg bid for 15 days measured on day 15 post 6 hrs fasting; type: functional
[3] = Half life in mouse at 1.15 mg/kg, iv by LC-MS/MS analysis; type: ADME, organism-based; settings: in vivo
[4] = Protein binding in rat plasma; type: ADME, cell-free; settings: read-out: PPB (converted)
Mus musculus [5] = assay: Antiobesity activity in diet-induced obesity C57Bl6/J mouse model assessed as change in plasma insulin level at 30 mg/kg qd for 15 days measured on day 15 post 6 hrs fasting; type: functional
[6] = target: Free fatty acid receptor 1 (Homo sapiens, UniProt O14842); assay: Agonist activity at human GPR40; type: functional
[7] = AUClast in mouse at 14.6 mg/kg, po by LC-MS/MS analysis; type: ADME, organism-based; design: dose 14.6 mg/kg, route oral, time 0 - last; settings: in vivo
Mus musculus [8] = assay: Antiobesity activity in diet-induced obesity C57Bl6/J mouse model assessed as final glucose level in plasma at 10 mg/kg qd for 15 days measured on day 15 post 6 hrs fasting (reference value: 184 +/- 30 mg/dL); type: functional
[9] = Cmax in rat at 10 mg/kg, po by LC-MS/MS analysis; type: ADME, organism-based; design: dose 10 mg/kg, route oral; settings: in vivo
Mus musculus [10] = assay: Antidiabetic activity in diet-induced obese C57Bl/6 mouse model assessed as plasma concentration required to show reduction in glucose level at 3 mg/kg administered 30 mins prior to glucose challenge measured up to 90 mins post dose by OGTT; type: functional
Mus musculus [11] = assay: Antiobesity activity in diet-induced obesity C57Bl6/J mouse model assessed as basal glucose level in plasma at 10 mg/kg bid for 15 days measured on day 15 post 6 hrs fasting (reference value: 187 +/- 24 mg/dL); type: functional
Mus musculus [12] = assay: Antidiabetic activity in diet-induced obese C57Bl/6 mouse model assessed as change in plasma glucose AUC at 0.3 mg/kg, po administered 30 mins prior to glucose challenge measured up to 90 mins post dose by OGTT; type: functional
Outline: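 Diet-induced obese mice dosed orally at 0.1–3.0 mg/kg 30 min before an oral glucose load (time 0). Glucose followed from 30 min pre-glucose to 90 min post-glucose. Saxagliptin 1 mg/kg was the positive control.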

Cytochrome P450 3A4 = Cytochrome P450 3A4 (Homo sapiens, UniProt P08684); assay: Inhibition of CYP3A4 (unknown origin); type: ADME
Mus musculus [13] = assay: Antiobesity activity in diet-induced obesity C57Bl6/J mouse model assessed as change in plasma insulin level at 10 mg/kg qd for 15 days measured on day 15 post 6 hrs fasting; type: functional
Cavia porcellus = assay: Cardiotoxicity in guinea pig assessed as effect on ECG morphology at 22.4 mg/kg; type: toxicity, organism-based; settings: in vivo

Sequence of Cytochrome P450 2C9 (P11712 whole entry): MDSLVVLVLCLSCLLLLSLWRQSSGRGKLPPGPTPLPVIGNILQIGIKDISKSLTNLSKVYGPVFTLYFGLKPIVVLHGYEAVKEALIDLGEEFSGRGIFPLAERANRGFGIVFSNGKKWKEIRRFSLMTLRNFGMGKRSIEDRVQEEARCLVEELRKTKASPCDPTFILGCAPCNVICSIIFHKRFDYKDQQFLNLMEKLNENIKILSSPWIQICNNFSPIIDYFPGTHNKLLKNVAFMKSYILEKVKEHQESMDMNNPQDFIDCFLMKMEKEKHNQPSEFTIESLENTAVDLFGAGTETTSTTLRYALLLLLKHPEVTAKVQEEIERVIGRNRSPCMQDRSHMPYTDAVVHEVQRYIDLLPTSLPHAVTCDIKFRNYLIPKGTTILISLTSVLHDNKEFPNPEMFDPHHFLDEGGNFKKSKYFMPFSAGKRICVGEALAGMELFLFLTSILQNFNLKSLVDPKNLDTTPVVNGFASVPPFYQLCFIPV
Sequence of Free fatty acid receptor 1 (O14842 whole entry): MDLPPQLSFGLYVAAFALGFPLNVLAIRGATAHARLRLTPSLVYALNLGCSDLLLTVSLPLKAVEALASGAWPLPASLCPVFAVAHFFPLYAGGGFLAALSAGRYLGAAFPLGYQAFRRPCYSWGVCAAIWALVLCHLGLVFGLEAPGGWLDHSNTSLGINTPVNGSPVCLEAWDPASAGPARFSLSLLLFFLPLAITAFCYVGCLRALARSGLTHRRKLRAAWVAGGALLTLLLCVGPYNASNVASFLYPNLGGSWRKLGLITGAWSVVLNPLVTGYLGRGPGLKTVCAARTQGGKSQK
Sequence of Cytochrome P450 3A4 (P08684 whole entry): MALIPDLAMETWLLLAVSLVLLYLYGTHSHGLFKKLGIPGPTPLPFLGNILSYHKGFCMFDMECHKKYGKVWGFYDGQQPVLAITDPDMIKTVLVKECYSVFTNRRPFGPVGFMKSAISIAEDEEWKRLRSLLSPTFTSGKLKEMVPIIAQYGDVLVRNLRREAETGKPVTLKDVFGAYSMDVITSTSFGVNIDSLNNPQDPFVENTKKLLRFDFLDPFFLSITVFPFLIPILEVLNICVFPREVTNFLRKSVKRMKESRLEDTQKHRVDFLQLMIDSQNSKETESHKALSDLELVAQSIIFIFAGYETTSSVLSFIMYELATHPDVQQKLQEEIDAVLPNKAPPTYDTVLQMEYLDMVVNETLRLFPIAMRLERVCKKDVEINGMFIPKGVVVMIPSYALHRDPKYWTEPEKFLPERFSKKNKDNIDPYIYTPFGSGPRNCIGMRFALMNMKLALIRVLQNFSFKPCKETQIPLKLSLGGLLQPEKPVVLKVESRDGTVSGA
Sequence of Cytochrome P450 2C19 (P33261 whole entry): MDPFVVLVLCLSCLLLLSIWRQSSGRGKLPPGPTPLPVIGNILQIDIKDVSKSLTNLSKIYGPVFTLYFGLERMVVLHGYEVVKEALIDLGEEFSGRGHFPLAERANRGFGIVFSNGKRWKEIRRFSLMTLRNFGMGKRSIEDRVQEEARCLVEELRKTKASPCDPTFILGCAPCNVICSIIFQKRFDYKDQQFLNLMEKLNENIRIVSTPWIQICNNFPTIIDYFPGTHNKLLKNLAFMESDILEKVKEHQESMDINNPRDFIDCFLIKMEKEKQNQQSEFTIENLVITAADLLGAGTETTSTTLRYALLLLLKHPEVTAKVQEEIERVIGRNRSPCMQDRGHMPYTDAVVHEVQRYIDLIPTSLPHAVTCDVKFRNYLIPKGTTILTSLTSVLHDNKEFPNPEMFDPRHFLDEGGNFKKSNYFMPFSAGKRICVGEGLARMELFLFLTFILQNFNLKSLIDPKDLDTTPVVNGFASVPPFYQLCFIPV

- INH (Cytochrome P450 2C19): 10 µM
- INH (Cytochrome P450 2C9): 7 µM
- half-life [3]: 4.14 h
- fraction unbound [4]: 0.0017
- EC50 [6]: 3.34 µM
- AUC(0-t) [7]: 81700 ng·h/mL
- Cmax [9]: 11600 ng/mL
- INH (Cytochrome P450 3A4): > 10 µM
Compound: O=C(O)CCc1cc(F)c(OCc2c(C(F)(F)F)ccn2-c2ccc(Cl)cc2)c(F)c1
- Activity (Mus musculus [1]): 17067 pg/mL
- Activity (Mus musculus [2]): -1080 pg/mL
- Activity (Mus musculus [5]): -3450 pg/mL
- Activity (Mus musculus [8]): 163 mg/dL
- EC (Mus musculus [10]): 32 nM
- Activity (Mus musculus [11]): 203 mg/dL
- Activity (Mus musculus [12]): -9%
- Activity (Mus musculus [13]): 457 pg/mL
- Activity (Cavia porcellus): Non-Toxic
